In BindingDB's records for PubMed 36228194 (University of Bayreuth, 2022):

Biological target: T1, NAD-dependent protein deacetylase sirtuin-3, mitochondrial (Homo sapiens, UniProt Q9NTG7)
T1 sequence (Q9NTG7 whole entry): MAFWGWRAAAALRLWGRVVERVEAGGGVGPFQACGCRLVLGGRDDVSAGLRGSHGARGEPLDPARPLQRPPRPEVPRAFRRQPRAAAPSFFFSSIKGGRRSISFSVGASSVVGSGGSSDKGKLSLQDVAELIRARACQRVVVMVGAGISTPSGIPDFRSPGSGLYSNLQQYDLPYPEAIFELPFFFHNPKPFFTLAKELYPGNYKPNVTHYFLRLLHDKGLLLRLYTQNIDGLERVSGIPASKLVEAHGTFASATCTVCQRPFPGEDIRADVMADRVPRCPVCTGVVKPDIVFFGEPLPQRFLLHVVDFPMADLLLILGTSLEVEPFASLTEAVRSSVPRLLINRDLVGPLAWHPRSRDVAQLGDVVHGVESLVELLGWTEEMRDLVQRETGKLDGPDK
Assay: Activation of N-terminal his-tagged human SIRT3 (114 to 380 residues) expressed in Escherichia coli in presence of NAD+ by Mass spectrometry assay
Summary of the method: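 Mass-spectrometric deacetylation assay using coupled-assay components (1.5 µM Sirt3, 50 µM peptide, 100 µM NAD+, compound 100 µM) in 50 mM Na-phosphate pH 7.8 plus 0.05 µg/µL PNCA to remove nicotinamide; product and substrate peptides quantified.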

CCOC(=O)C1=CN(C(=O)c2cc(OC)c(OC)c(OC)c2)C=C(C(=O)OCC)C1c1ccccc1
EC50: 100 µM
